bCat nuc transl = modulators of beta-catenin nuclear translocation, primary screen, imaging, HeLa cells, immunofluorescence, high-content; nuclear translocation activity, % at 5 µM; 190,000 compounds, 0.3% hits; AID 1665, 2009;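 active means nuclear translocation activity above 50% at 5 µM, with a well cell count of 50 or more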;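 further: per-cell ratio of nuclear to cytoplasmic median beta-catenin stain intensity; plate controls were DMSO negative control for no effect and GSK-3 inhibitor IX positive control for full effect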
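Read-out: Nuclear/cytoplasmic beta-catenin signal ratio, % activation | Assay system: Human HeLa cell line | Times: 24 h compound exposure at 37°C, 5% CO2 | Signal: Fluorescence imaging of beta-catenin antibody stain plus DAPI | Dosing: 5 µM primary, 0.02–20 µM confirmation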
APP 5UTR inh = inhibitors of APP translation via 5'UTR reporter, primary screen, APP 5'UTR luciferase, SH-SY5Y cells. AID 1285, 2008. 190,000 compounds, 0.82% hits. inhibition, % at 2 µM. SH-SY5Y APP 5'UTR-luciferase reporter, luminescence;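 active means inhibition above a set limit, derived from the sample mean plus 3 SD, cut at about 45% in these data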
Ba/F3 V617F tox = reduced viability of JAK2V617F-dependent Ba/F3 cells, primary screen, JAK2V617F inhibitor project, cell-based, Ba/F3 EpoR-JAK2V617F, luminescence. inhibition, % at 5.6 µM. ATP luminescence. 220,000 compounds, 1.1% hits;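 active means inhibition above the campaign mean plus 3 SD over all tested compounds, cut at about 24% in these data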;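 further: cytokine-independent growth of Ba/F3 cells driven by EpoR plus mutant JAK2; 0% = DMSO-treated cells and 100% = JAK inhibitor I control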
IEC-6 tox = cytotoxicity in IEC-6 intestinal epithelial cells, primary screen, cytotoxicity control for KLF5 inhibitor project, cell-based, luminescence | IEC-6 cytotoxicity, luminescence viability | inhibition, % at 5 µM | 290,000 compounds, 0.78% hits | AID 1825, 2009; in the data active means inhibition above about 22%;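 further: 0% = plate median of test compound wells and 100% = cytotoxic reference compound wells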
BaF3 tox = parental Ba/F3 cell viability inhibition, counter-screen for JAK2V617F inhibitor project, murine pro-B, CellTiter-Glo luminescence; 220,000 compounds, 1.1% hits; inhibition, % at 5.6 µM; CellTiter-Glo ATP luminescence;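 active means inhibition above a per-campaign cutoff, the mean inhibition of all tested compounds plus 3 SD, cut at about 27% in these data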;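 further: 0% = DMSO wells and 100% = JAK Inhibitor I control wells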
MT stabilizer = microtubule stabilizers in HeLa cells, primary screen, imaging, high-content imaging; HeLa tubulin immunostaining HCS, 24 h; share of cells brighter than vehicle mean+2SD; 200,000 compounds, 0.83% hits; % tubulin-high responders, % at 10 µM;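 active means plate Z-score above 3 for both tubulin-high and condensed-nucleus cell shares, with cell loss under 80%, at 10 µM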;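 further: anti alpha tubulin signal scored within the nucleus-defined area of each cell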
Active calls of the source: *; . = not tested or not shown. An excerpt weighted towards active compounds, which were near 2.2% of everything screened.

SMILES | bCat nuc transl | APP 5UTR inh | Ba/F3 V617F tox | IEC-6 tox | BaF3 tox | MT stabilizer
COc1cccc(CNC(=O)CNS(=O)(=O)c2ccc(Br)s2)c1 | . | . | . | -0.2 | . | .
CCn1nc(C)c(CNC(=O)c2cc(COc3ccc(F)cc3Cl)on2)c1C | 0.6 | . | 66.9* | 9.0 | 63.9* | .
Cc1ccccc1OCC(=O)NNC(=O)Nc1ccccc1 | 0.4 | -8.1 | -1.5 | 2.5 | 3.9 | 2.6
Cc1ccn2c(Nc3ccc4c(c3)OCO4)c(-c3ccccn3)nc2c1 | -2.2 | 52.4* | -3.4 | -5.6 | 3.6 | 3.0
O=C1c2[nH]nc(-c3ccccc3O)c2C(c2cccc(Cl)c2)N1Cc1ccco1 (centres undefined) | -5.8 | 0.3 | -4.2 | -1.9 | -0.4 | 17.0*
Cc1ccc(C(=O)N/C(=C\c2ccc(-c3ccc(Cl)cc3)o2)C(=O)NCCCN(C)C)cc1 | -1.7 | 2.1 | 15.8 | 44.1* | 103.8* | 79.2
COc1ccc(/C=C2\CCC/C(=C\C=N\N(C)C)C2=O)cc1 | -2.3 | -15.9 | -2.8 | 6.9 | 1.7 | 20.3*
COc1ccccc1C1CC(c2ccc(Br)cc2)=NN1C(=O)c1cccnc1 (centres undefined) | 83.1* | 8.9 | -3.3 | 8.5 | 4.8 | 14.9*
COc1ccc(NC(=O)c2ccc(NS(=O)(=O)c3c(C)noc3C)cc2)cc1OC | -0.8 | 18.5 | -0.4 | -13.4 | 96.5* | 1.1
Cc1cc(C)n(-c2ccc(NC(=O)C3CCN(Cc4ccccn4)CC3)cc2)n1 | . | . | . | 6.1 | . | .
COc1ccccc1NC(=O)Cn1nc(-c2ccncc2)nc1SCC(=O)NC1CCCC1 | -0.9 | 14.9 | -4.3 | -5.7 | 6.7 | 10.9*
CC(C)Oc1ccccc1C1CC(=O)Nc2cc3c(cc21)OCO3 (centres undefined) | -2.5 | 91.9* | 73.2* | 84.1* | 75.5* | 20.6*
C=CCNC(=O)c1ccccc1NC(=O)C1CC(=O)N(C(C)C)C1 (centres undefined) | . | . | . | -1.9 | . | .
O=C(NCCN1CCOCC1)NC1(C(F)(F)F)Oc2ccc(Cl)cc2O1 (centres undefined) | 2.4 | 49.5* | 43.8* | -6.7 | 28.6* | 3.6
O=C(NC1CCCCC1)C(c1ccccn1)N(C(=O)c1csnn1)c1ccccc1F (centres undefined) | . | . | . | 2.7 | . | .
COc1ccc2c(c1OC)C(=O)N1C2SC(C)(C)[C@H]1C(=O)NC(C)C (some centres undefined) | . | . | . | 0.4 | . | .
O=C1CC(C(=O)Nc2cc(Cl)ccc2Cl)n2ncnc2N1 (centres undefined) | 0.7 | -6.1 | 0.7 | 2.4 | 5.5 | 1.8
CCc1ccc(NC(=S)NNC(=O)c2ccccc2OC(F)F)cc1 | 12.6 | 6.5 | 15.1 | 15.2 | 8.9 | 16.5*
COCCN1C(=O)C(=O)/C(=C(/O)c2ccc(S(=O)(=O)N3CCCCC3)cc2)C1c1ccc(OC)cc1 (centres undefined) | . | . | . | -2.8 | . | .
Cc1noc(C)c1CSc1nc2ccccc2c(=O)n1-c1ccc(Cl)cc1 | . | 10.5 | 1.7 | -4.6 | 10.6 | 40.5*
Cc1ccc2c(c1)c(C)cc[n+]2Cc1ccccc1 | -2.2 | -4.6 | 93.6* | 5.2 | 69.8* | 5.6
COc1ccc(C2N=C(N)N=C(N)N2c2ccc(C)cc2)cc1 (centres undefined) | . | -1.6 | -1.3 | -3.6 | 0.4 | 3.1
COc1ccc(OCC(=O)OCC(=O)NCc2ccc(F)cc2)cc1 | -0.3 | 64.5* | -4.8 | 0.0 | 1.5 | 2.2
COc1cc2c(cc1OC)CN(C(=O)c1ccc3nc[nH]c3c1)CC2 | 82.3* | -14.7 | 4.9 | 7.1 | 13.0 | 17.9*
CCC(c1nnnn1C1CCCC1)N(Cc1cccs1)Cc1cc2cc(C)ccc2[nH]c1=O (centres undefined) | 91.1* | -11.8 | -4.6 | -6.1 | -2.7 | 35.5*
O=C1CCC/C1=C\Nc1ccc(Cl)c([N+](=O)[O-])c1 | 0.2 | . | 1.0 | 0.3 | 58.4* | .
O=C(C[n+]1cc(-c2ccc(Br)cc2)n2c1CCCCC2)c1ccccc1 | 4.6 | 16.3 | 38.2* | -2.3 | 49.3* | 8.0
CCOC(=O)C(C)Sc1nc2c(cnn2-c2ccc(F)cc2)c(=O)[nH]1 (centres undefined) | . | . | . | 7.6 | . | .

Assay outcomes from PubChem BioAssay.
